The subject of one data set is Kynurenine. Nature of the data set: Kynurenine production. It is filed as cell-based, human. The following applies: LPS +, metabolites 250 ng/mL. The method in brief:
(§1)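 Caco-2 grown 18 days on 8 μm transwells to TEER 500 ohm×cm2, set over THP-1 differentiated with PMA (15 nM, 48 h). Pretreatment 24 h with fermented supernatant (50 μL/1 mL) or metabolites (250 ng/mL), with or without AHR antagonist TMF. Challenge with LPS 1 μg/ml, IFN-γ and ATP in both compartments. Read-outs: TEER before and after; kynurenine by chemical assay, % control; IL-1β by ELISA, fold over untreated. n = 4 wells; t-test.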

The subject of the next data set is IL-1β. Nature of the data set: IL-1β production. The class given is cell-based, human. The following applies: LPS +, ELISA, metabolites 250 ng/mL. In a few lines:
as §1
Background: ELISA stands for enzyme-linked immunosorbent assay.

The subject of the next data set is THP-1 cells. The data set can be described thus: qPCR gene expression in THP-1 cells of the LPS-challenged coculture. The class given is cell-based, human. Particulars: TMF-treated vs. untreated. A general note: In qPCR the cycle at which signal appears reflects the starting amount.
A further data set has as its system Caco-2 / THP-1 coculture. The data set can be described thus: Transepithelial electrical resistance. It is filed as cell-based, human. The following applies: LPS +, TMF + (AHR antagonist); metabolites 250 ng/mL. In a few lines:
as §1

The target in data set [1] is T1, aryl hydrocarbon receptor (AHR) (Homo sapiens, UniProt P35869).
T1 sequence (P35869 11-848): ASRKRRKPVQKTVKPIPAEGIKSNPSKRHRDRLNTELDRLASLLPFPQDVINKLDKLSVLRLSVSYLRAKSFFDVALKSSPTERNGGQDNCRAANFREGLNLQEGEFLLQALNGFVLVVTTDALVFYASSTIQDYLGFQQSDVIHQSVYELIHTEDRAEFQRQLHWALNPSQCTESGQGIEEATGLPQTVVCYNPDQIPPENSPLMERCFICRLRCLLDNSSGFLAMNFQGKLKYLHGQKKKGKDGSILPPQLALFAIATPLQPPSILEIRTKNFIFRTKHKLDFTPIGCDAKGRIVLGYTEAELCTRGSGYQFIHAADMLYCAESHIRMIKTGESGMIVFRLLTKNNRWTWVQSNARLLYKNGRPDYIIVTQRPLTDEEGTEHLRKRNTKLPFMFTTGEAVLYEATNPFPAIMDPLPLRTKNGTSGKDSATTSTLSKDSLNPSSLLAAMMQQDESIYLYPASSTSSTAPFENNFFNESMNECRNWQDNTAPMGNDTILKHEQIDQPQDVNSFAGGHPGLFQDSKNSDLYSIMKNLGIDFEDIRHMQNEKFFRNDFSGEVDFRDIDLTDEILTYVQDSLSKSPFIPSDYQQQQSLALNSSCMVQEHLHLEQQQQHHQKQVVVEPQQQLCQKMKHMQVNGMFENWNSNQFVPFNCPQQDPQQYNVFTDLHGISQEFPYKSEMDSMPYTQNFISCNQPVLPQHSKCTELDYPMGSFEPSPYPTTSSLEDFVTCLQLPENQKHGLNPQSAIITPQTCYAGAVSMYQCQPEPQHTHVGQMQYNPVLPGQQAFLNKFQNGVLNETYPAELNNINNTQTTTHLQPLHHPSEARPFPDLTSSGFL
The class given is cell-based. Particulars: for dependence of the beneficial / anti-inflammatory activity on AHR signaling: LPS-challenged coculture with AHR antagonist TMF; for anti-inflammatory effects (TEER, cytotoxicity, kynurenine, Il-1β gene expression), correlated to Cyp1a1 mRNA expression: LPS-treated coculture, two concentrations (Table S8). In a few lines:
as §1

The format of data set [2] is in vivo, mice. Particulars: male, mouse, plasma, po; for AUC: over 24 h.
The format of data set [3] is in vivo, mice. Particulars: male, mouse, brain, po; for AUC: over 24 h; for Cmax: n = 6 +/- SEM.
Where [4] appears, read: TMF −, fold change from untreated controls.

Where two headings read alike, the source gives them in different places.

As for `O=C(O)/C=C/c1ccc(O)c(O)c1` [CA, Caffeic acid], the “Kynurenine (% Change)” value in the data set on Kynurenine (TMF +) is recorded as 144.1 ± 6.4 % Change; with Kynurenine (TMF −), 98.6 ± 7.7τ % Change. The “IL-1β(Fold Change)” value was 10.3 ± 0.3τ ^** Fold Change in the data set on IL-1β (TMF +) and 4.0 ± 0.3τ Fold Change in the data set with IL-1β (setting [4]). Besides, the “Tlr4 expression in TMF-treated cultures” value with THP-1 cells was “suppressed”. Also, the “TEER (% Control)” value in the data set on Caco-2 / THP-1 coculture stood at 73.2 ± 0.9 % Control. The “dependence of the beneficial / anti-inflammatory activity on AHR signaling” value in data set [1] is listed as “abrogated by TMF”. Further, the “anti-inflammatory effects (TEER, cytotoxicity, kynurenine, Il-1β gene expression), correlated to Cyp1a1 mRNA expression” value (shortened to “anti-inflammatory effects”) in data set [1] is listed as “dose-dependent anti-inflammatory effects”. Moreover, the AUC (in general, concentration integrated over time) in data set [2] (Chronic BDPP) was 52.8 ng·h/mL; in data set [2] (Chronic Synbiotic) it was 51.4 ng·h/mL. The Tmax in data set [2] (Chronic BDPP) and in data set [2] (Chronic Synbiotic) was 18 min in each case.
As to `COc1cc(O)c2c(=O)c(O)c(-c3ccc(O)c(O)c3)oc2c1` [7′-MeQUER, Rhamnetin], the “Kynurenine (% Change)” value in the data set on Kynurenine (TMF +) was determined as 132.0 ± 13.3 % Change; with Kynurenine (TMF −) it was 119.5 ± 4.3 % Change. Also, the “IL-1β(Fold Change)” value was 8.1 ± 0.4τ Fold Change in the data set with IL-1β (TMF +) and 7.9 ± 0.4τ Fold Change with IL-1β (setting [4]). Also, the “TEER (% Control)” value in the data set on Caco-2 / THP-1 coculture came to 74.5 ± 2.0 % Control. For the same molecule, the AUC in data set [2] (Chronic Synbiotic) came out at 0.4 ng·h/mL; in data set [3] (Chronic Synbiotic), 1.14 ng·h/mL. The Tmax in data set [2] (Chronic Synbiotic) and in data set [3] (Chronic Synbiotic) was 30 min each time. Also, the Cmax (as a rule, the highest concentration seen after dosing) in data set [3] (Chronic Synbiotic) was determined as 0.1 ± 0.09 ng/mL.
Consider `COc1cc(-c2oc3cc(O)cc(O)c3c(=O)c2O)ccc1O` [3′-MeQUER, Isorhamnetin], for which the “Kynurenine (% Change)” value with Kynurenine (TMF +) is reported as 129.9 ± 13.8 % Change; with Kynurenine (TMF −), 102.3 ± 9.6τ % Change. In addition, the “IL-1β(Fold Change)” value in the data set with IL-1β (TMF +) is 9.4 ± 0.3τ ^* Fold Change; in the data set on IL-1β (setting [4]), 6.5 ± 0.4τ Fold Change. Moreover, the “TEER (% Control)” value with Caco-2 / THP-1 coculture is recorded as 73.4 ± 1.2 % Control. For the same molecule, the AUC in data set [2] (Chronic BDPP) is 15.6 ng·h/mL; in data set [2] (Chronic Synbiotic), 72.4 ng·h/mL; in data set [3] (Chronic BDPP) it was 26.9 ng·h/mL; in data set [3] (Chronic Synbiotic), 103 ng·h/mL. Also, the Tmax – broadly, the time from dosing to the highest level – in data set [2] (Chronic BDPP) is 15 min; in data set [2] (Chronic Synbiotic), 30 min; in data set [3] (Chronic BDPP), 18 min; in data set [3] (Chronic Synbiotic), 60 min. In addition, the peak concentration (Cmax) in data set [3] (Chronic BDPP) turned out to be 12.2 ± 6.9 ng/mL; in data set [3] (Chronic Synbiotic), 28.4 ± 6.3 ng/mL.
For `O=c1c(O)c(-c2ccc(O)cc2)oc2cc(O)cc(O)c12` [KAMF, Kaempferol], the “Kynurenine (% Change)” value with Kynurenine (TMF +) came out at 131.7 ± 3.9 % Change; in the data set with Kynurenine (TMF −), 151.0 ± 3.7 % Change. Moreover, the “IL-1β(Fold Change)” value is 10.1 ± 0.7τ Fold Change in the data set on IL-1β (TMF +) and 8.4 ± 0.2τ Fold Change with IL-1β (setting [4]). In addition, the “TEER (% Control)” value in the data set with Caco-2 / THP-1 coculture came to 75.5 ± 2.1 % Control. In addition, the “dependence of the beneficial / anti-inflammatory activity on AHR signaling” value in data set [1] is reported as “independent of AHR signaling”. Further, the “anti-inflammatory effects” value in data set [1] is given as “dose-dependent anti-inflammatory effects”. Also, the AUC was 3.5 ng·h/mL in data set [2] (Chronic BDPP), 38.2 ng·h/mL in data set [2] (Chronic Synbiotic), 87.2 ng·h/mL in data set [3] (Chronic BDPP) and 288 ng·h/mL in data set [3] (Chronic Synbiotic). Also, the Tmax came out at 18 min in data set [2] (Chronic BDPP), 30 min in data set [2] (Chronic Synbiotic), 18 min in data set [3] (Chronic BDPP) and 60 min in data set [3] (Chronic Synbiotic). Moreover, the values for the Cmax in data set [3] (Chronic BDPP) and in data set [3] (Chronic Synbiotic) were 25.3 ± 9.6 ng/mL and 23 ± 2.6 ng/mL, respectively.
Take `O=C(O)Cc1ccc(O)cc1` [4-HPAA, 4-Hydroxyphenylacetic acid]: the “Kynurenine (% Change)” value in the data set on Kynurenine (TMF +) is 120.7 ± 7.9 % Change. Further, the “IL-1β(Fold Change)” value with IL-1β (TMF +) is reported as 9.8 ± 0.4τ ^** Fold Change; in the data set with IL-1β (setting [4]) it was 5.2 ± 0.6τ Fold Change. Moreover, the “Tlr4 expression in TMF-treated cultures” value in the data set with THP-1 cells is “suppressed”. Further, the “TEER (% Control)” value with Caco-2 / THP-1 coculture amounted to 70.2 ± 2.0 % Control. Moreover, the “dependence of the beneficial / anti-inflammatory activity on AHR signaling” value in data set [1] is recorded as “abrogated by TMF”. In data set [1], the “anti-inflammatory effects” value is “dose-dependent anti-inflammatory effects”. Moreover, the AUC in data set [2] (Chronic BDPP) was 3760 ng·h/mL; in data set [2] (Chronic Synbiotic), 4460 ng·h/mL; in data set [3] (Chronic BDPP), 1350 ng·h/mL; in data set [3] (Chronic Synbiotic), 1650 ng·h/mL. Further, the Tmax came out at 30 min in data set [2] (Chronic BDPP), 18 min in data set [2] (Chronic Synbiotic), 60 min in data set [3] (Chronic BDPP) and 60 min in data set [3] (Chronic Synbiotic). In addition, the Cmax amounted to 66.8 ± 4.7 ng/mL in data set [3] (Chronic BDPP) and 108 ± 6.5 ng/mL in data set [3] (Chronic Synbiotic).
In the case of `COc1cc(C(=O)O)ccc1O` [VA, Vanillic acid], the AUC was determined as 299 ng·h/mL in data set [2] (Chronic BDPP), 118 ng·h/mL in data set [2] (Chronic Synbiotic), 169 ng·h/mL in data set [3] (Chronic BDPP) and 205 ng·h/mL in data set [3] (Chronic Synbiotic). For the same molecule, the Tmax was 30 min in data set [2] (Chronic BDPP), 18 min in data set [2] (Chronic Synbiotic), 18 min in data set [3] (Chronic BDPP) and 60 min in data set [3] (Chronic Synbiotic). Besides, the Cmax is 9.7 ± 1 ng/mL in data set [3] (Chronic BDPP) and 13.9 ± 1.8 ng/mL in data set [3] (Chronic Synbiotic).
`O=C(O)CCc1ccc(O)cc1` [4-HPPA, 3-(4-Hydroxyphenyl)propionic acid]: the “Kynurenine (% Change)” value with Kynurenine (TMF +) is recorded as 134.3 ± 3.2 % Change; in the data set on Kynurenine (TMF −), 102.0 ± 2.2τ % Change. For the same molecule, the “IL-1β(Fold Change)” value in the data set on IL-1β (TMF +) is 9.1 ± 0.0τ ^** Fold Change; in the data set with IL-1β (setting [4]) it was 6.4 ± 0.3τ Fold Change. In the data set with THP-1 cells, the “Tlr4 expression in TMF-treated cultures” value is given as “suppressed”. Besides, in the data set on Caco-2 / THP-1 coculture, the “TEER (% Control)” value is 72.3 ± 2.0 % Control. Moreover, the “dependence of the beneficial / anti-inflammatory activity on AHR signaling” value in data set [1] is recorded as “abrogated by TMF”. For the same molecule, in data set [1], the “anti-inflammatory effects” value was “dose-dependent anti-inflammatory effects”. For the same molecule, the results for the AUC in data set [2] (Chronic BDPP) and in data set [2] (Chronic Synbiotic) were 406 ng·h/mL and 2170 ng·h/mL, respectively. Besides, the Tmax stood at 30 min in data set [2] (Chronic BDPP) and 18 min in data set [2] (Chronic Synbiotic).
